Measured values as given in ChEMBL document CHEMBL1141308, “The ansacarbamitocins: polar ansamitocin derivatives” (J Nat Prod, 2007).
The source made the active and inactive calls. The calls are words filed in the database; no cut-off is given here.

Experiments:
[1] = system: Septoria; experiment: Antifungal activity against Septoria tritici at 25 ug/mL; assay type: functional
Summary of the method: (§1)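 In vitro antifungal screening assay against the named Septoria species, testing purified compounds at a single concentration of 25 µg/mL.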

[2] = Antifungal activity against Septoria nodorum at 25 ug/mL; assay type: functional; summary of the method: as §1

SMILES	Activity [1]	Activity [2]
CNC(=O)O[C@H]1CC(=O)N([C@H]2O[C@@H](COC(C)=O)[C@H](OC(N)=O)[C@@H](OC)[C@@H]2O)c2cc(cc(O)c2Cl)C/C(C)=C/C=C/[C@@H](OC)[C@@]2(O)C[C@H](OC(=O)N2)[C@@H](C)[C@H]2O[C@@]12C	inactive	inactive
CNC(=O)O[C@H]1CC(=O)N([C@H]2O[C@@H](CO)[C@H](OC(N)=O)[C@@H](O)[C@@H]2O)c2cc(cc(O)c2Cl)C/C(C)=C/C=C/[C@@H](OC)[C@@]2(O)C[C@H](OC(=O)N2)[C@@H](C)[C@H]2O[C@@]12C	inactive	inactive
CNC(=O)O[C@H]1CC(=O)N([C@H]2O[C@@H](COC(C)=O)[C@H](OC(N)=O)[C@@H](O)[C@@H]2O)c2cc(cc(O)c2Cl)C/C(C)=C/C=C/[C@@H](OC)[C@@]2(O)C[C@H](OC(=O)N2)[C@@H](C)/C=C/1C	inactive	inactive
CNC(=O)O[C@H]1CC(=O)N([C@H]2O[C@@H](COC(C)=O)[C@H](OC(N)=O)[C@@H](OC)[C@@H]2O)c2cc(cc(O)c2Cl)C/C(C)=C/C=C/[C@@H](OC)[C@@]2(O)C[C@H](OC(=O)N2)[C@@H](C)/C=C/1C	inactive	inactive
CNC(=O)O[C@H]1CC(=O)N([C@H]2O[C@@H](CO)[C@H](O)[C@@H](O)[C@@H]2O)c2cc(cc(O)c2Cl)C/C(C)=C/C=C/[C@@H](OC)[C@@]2(O)C[C@H](OC(=O)N2)[C@@H](C)[C@H]2O[C@@]12C	inactive	inactive
CNC(=O)O[C@H]1CC(=O)N([C@H]2O[C@@H](CO)[C@H](OC(N)=O)[C@@H](OC)[C@@H]2O)c2cc(cc(O)c2Cl)C/C(C)=C/C=C/[C@@H](OC)[C@@]2(O)C[C@H](OC(=O)N2)[C@@H](C)[C@H]2O[C@@]12C	inactive	inactive
CNC(=O)O[C@H]1CC(=O)N([C@H]2O[C@@H](COC(C)=O)[C@H](OC(N)=O)[C@@H](O)[C@@H]2O)c2cc(cc(O)c2Cl)C/C(C)=C/C=C/[C@@H](OC)[C@@]2(O)C[C@H](OC(=O)N2)[C@@H](C)[C@H]2O[C@@]12C	inactive	inactive
CNC(=O)O[C@H]1CC(=O)N([C@H]2O[C@@H](CO)[C@H](O)[C@@H](OC)[C@@H]2O)c2cc(cc(O)c2Cl)C/C(C)=C/C=C/[C@@H](OC)[C@@]2(O)C[C@H](OC(=O)N2)[C@@H](C)[C@H]2O[C@@]12C	inactive	inactive
